# Assay results published in ChEMBL document CHEMBL1833957, “P1-substituted symmetry-based human immunodeficiency virus protease inhibitors with potent antiviral activity against drug-resistant viruses” (J Med Chem, 2011).
# Assays:
# [1] = system: Human immunodeficiency virus 1; assay: Antiviral activity against wild type HIV1 pNL4-3 infected in human MT4 cells assessed as inhibition of virus-induced cell death after 5 days by MTT assay in presence of 50% human serum; type: functional, organism-based; conditions: Human immunodeficiency virus 1, pNL4-3, MT4, 120 h
# [2] = system: Human immunodeficiency virus 1; assay: Antiviral activity against HIV1 A17 harboring protease L10F, V32I, M46I, I47V, Q58E and I84V mutant infected in human MT4 cells assessed as inhibition of virus-induced cell death after 5 days by MTT assay relative to wild type HIV1 pNL4-3; type: functional
# [3] = system: Human immunodeficiency virus 1; assay: Antiviral activity against HIV1 B26 harboring protease L33F, K45I, M46I, I50V, A71V and V82F mutant infected in human MT4 cells assessed as inhibition of virus-induced cell death after 5 days by MTT assay relative to wild type HIV1 pNL4-3; type: functional
# [4] = system: Human immunodeficiency virus 1; assay: (§1) Antiviral activity against HIV1 isolate 1 harboring protease L10I, E35D, N37D, M46I, I54V, G57R, L63P, A71V, T74P, I84V, L90M, I93L mutant infected in human MT4 cells assessed as inhibition of virus-induced cell death after 5 days by MTT assay relative to wild type HIV1 pNL4-3; type: functional
# [5] = system: Human immunodeficiency virus 1; assay: as §1, with “HIV1” for “HIV1 isolate 1”, “I13V, G16A, Q18H, L33F,” for “E35D,”, “G57R, Q61H,I62V,” for “G57R,”, “A71L, I72T, L76V, V77I, V82A, N88G,” for “A71V, T74P, I84V,”; type: functional
# [6] = Oral bioavailability in rat at 5 mg/kg; type: ADME, organism-based; conditions: in vivo
# [7] = Oral bioavailability in rat at 5 mg/kg co-administered with 5 mg/kg of CYP3A4 inhibitor ritonavir relative to iv dose without ritonavir co-administration; type: ADME, organism-based; conditions: in vivo
# Summary of the method: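 Rats given 5 mg/kg orally with 5 mg/kg ritonavir. Bioavailability (%) is calculated against an IV dose given without ritonavir.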
# [8] = Cmax in rat at 5 mg/kg, po co-administered with 5 mg/kg of CYP3A4 inhibitor ritonavir; type: ADME, organism-based; design: dose 5 mg/kg, route oral; conditions: in vivo
# Summary of the method: (§2)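 Rats given 5 mg/kg orally together with 5 mg/kg ritonavir. Plasma Cmax is reported in μg/mL and AUC in μg h/mL.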
# [9] = AUC in rat at 5 mg/kg, po co-administered with 5 mg/kg of CYP3A4 inhibitor ritonavir; type: ADME, organism-based; conditions: plasma; summary of the method: as §2
# [10] = system: Human immunodeficiency virus 1; assay: Antiviral activity against wild type HIV1 pNL4-3 infected in human MT4 cells assessed as inhibition of virus-induced cell death after 5 days by MTT assay; type: functional, organism-based; conditions: Human immunodeficiency virus 1, pNL4-3, MT4, 120 h
# Summary of the method: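 EC50 measured against wild-type virus in MT-4 cells, with no human serum added.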
# [11] = Cmax in rat at 5 mg/kg, po; type: ADME, organism-based; design: dose 5 mg/kg, route oral; conditions: in vivo
# Summary of the method: (§3)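 Rats given a single 5 mg/kg oral dose with no ritonavir. Plasma Cmax is reported in μg/mL and AUC in μg h/mL.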
# [12] = AUC in rat at 5 mg/kg, po; type: ADME, organism-based; design: dose 5 mg/kg, route oral; conditions: plasma; summary of the method: as §3
# [13] = Metabolic stability in human liver microsomes assessed as disappearance of the compound after 20 mins; type: ADME, Microsome; conditions: read-out: Drug metabolism
# Liver microsomes [14] = assay: Metabolic stability in human liver microsomes assessed as disappearance of the compound after 20 mins in the presence of 0.4 uM CYP3A4 inhibitor ritonavir; type: ADME, Microsome
# Liver microsomes [15] = assay: Metabolic stability in human liver microsomes assessed as disappearance of the compound after 20 mins in the presence of 0.4 uM CYP3A4 inhibitor ritonavir
# Rattus norvegicus = assay: Ratio of AUC in rat at 5 mg/kg, po co-administered with 5 mg/kg CYP3A4 inhibitor ritonavir to AUC in rat at 5 mg/kg, po in the absence of CYP3A4 inhibitor ritonavir; type: ADME, organism-based; conditions: in vivo
Structure (SMILES),EC50 [1],fold change (FC) [2],fold change (FC) [3],fold change (FC) [4],fold change (FC) [5],bioavailability [6],bioavailability [7],Cmax [8],AUC [9],EC50 [10],Cmax [11],AUC [12],metabolised at 20 min [13],Stability (Liver microsomes [14]),Stability (Liver microsomes [15]),Ratio AUC (Rattus norvegicus)
COC(=O)N[C@H](C(=O)N[C@@H](Cc1ccccc1)C[C@H](O)[C@H](Cc1ccc(-c2ccc(OC)cc2)cc1)NC(=O)[C@@H](NC(=O)OC)C(C)(C)C)C(C)(C)C,0.003 µM,48,30,34,18,0%,14%,50 ng/mL,270 ng·h/mL,0.001 µM,,,,,,
COC(=O)N[C@H](C(=O)N[C@@H](Cc1ccccc1)C[C@H](O)[C@H](Cc1ccc(-c2ccc(N)cc2)cc1)NC(=O)[C@@H](NC(=O)OC)C(C)(C)C)C(C)(C)C,0.038 µM,7,9,45,7,,,,,0.006 µM,,,,,,
COC(=O)N[C@H](C(=O)N[C@@H](Cc1ccccc1)C[C@H](O)[C@H](Cc1ccc(-c2cccnc2)cc1)NC(=O)[C@@H](NC(=O)OC)C(C)(C)C)C(C)(C)C,0.035 µM,2,3,29,17,5%,25%,430 ng/mL,740 ng·h/mL,0.011 µM,180 ng/mL,160 ng·h/mL,40%,Stable,Stable,
COC(=O)N[C@H](C(=O)N[C@@H](Cc1ccccc1)C[C@H](O)[C@H](Cc1ccc(-c2cccc(CO)c2)cc1)NC(=O)[C@@H](NC(=O)OC)C(C)(C)C)C(C)(C)C,0.092 µM,1,1,52,4,,,,,0.021 µM,,,,,,
COC(=O)N[C@H](C(=O)N[C@@H](Cc1ccccc1)C[C@H](O)[C@H](Cc1ccc(-c2ccc(O)cc2)cc1)NC(=O)[C@@H](NC(=O)OC)C(C)(C)C)C(C)(C)C,0.071 µM,3,3,,,,,,,0.013 µM,,,,,,
COC(=O)N[C@H](C(=O)N[C@@H](Cc1ccccc1)C[C@H](O)[C@H](Cc1ccc(-c2cccc(N)c2)cc1)NC(=O)[C@@H](NC(=O)OC)C(C)(C)C)C(C)(C)C,0.02 µM,3,3,9,1,1%,5%,100 ng/mL,70 ng·h/mL,0.005 µM,100 ng/mL,20 ng·h/mL,,,,
COC(=O)N[C@H](C(=O)N[C@@H](Cc1ccccc1)C[C@H](O)[C@H](Cc1ccc(-c2ccc(C#N)nc2)cc1)NC(=O)[C@@H](NC(=O)OC)C(C)(C)C)C(C)(C)C,0.023 µM,8,12,16,3,,,,,0.006 µM,,,,,,
COC(=O)N[C@H](C(=O)N[C@@H](Cc1ccccc1)C[C@H](O)[C@H](Cc1ccc(-c2ccncc2)cc1)NC(=O)[C@@H](NC(=O)OC)C(C)(C)C)C(C)(C)C,0.034 µM,2,3,,,,,,,0.013 µM,,,,,,
COC(=O)N[C@H](C(=O)N[C@H](Cc1ccc(-c2ccccn2)cc1)C[C@H](O)[C@H](Cc1ccccc1)NC(=O)[C@@H](N1CCN(Cc2cccc(C(C)(C)O)n2)C1=O)C(C)(C)C)C(C)(C)C,,3,7,57,2,,,,,,,,,,,
COC(=O)N[C@H](C(=O)N[C@@H](Cc1ccccc1)C[C@H](O)[C@H](Cc1ccc(-c2ccc(C(C)=O)cc2)cc1)NC(=O)[C@@H](NC(=O)OC)C(C)(C)C)C(C)(C)C,0.003 µM,9,8,28,4,0%,27%,50 ng/mL,220 ng·h/mL,0.001 µM,,,,,,
COC(=O)N[C@H](C(=O)N[C@@H](Cc1ccccc1)C[C@H](O)[C@H](Cc1ccc(-c2ccc(CO)cc2)cc1)NC(=O)[C@@H](NC(=O)OC)C(C)(C)C)C(C)(C)C,0.018 µM,2,2,45,2,0%,0.3%,10 ng/mL,10 ng·h/mL,0.005 µM,,,,,,
CNC(=O)c1ccc(-c2ccc(C[C@H](NC(=O)[C@@H](NC(=O)OC)C(C)(C)C)[C@@H](O)C[C@H](Cc3ccccc3)NC(=O)[C@@H](NC(=O)OC)C(C)(C)C)cc2)cc1,0.056 µM,1,1,7,1,,,,,0.004 µM,,,,,,
COC(=O)N[C@H](C(=O)N[C@@H](Cc1ccccc1)C[C@H](O)[C@H](Cc1ccc(-c2cnccn2)cc1)NC(=O)[C@@H](NC(=O)OC)C(C)(C)C)C(C)(C)C,0.151 µM,7,4,,,,,,,0.054 µM,,,,,,
COC(=O)N[C@H](C(=O)N[C@@H](Cc1ccccc1)C[C@H](O)[C@H](Cc1ccc(-c2cnc3ccccc3c2)cc1)NC(=O)[C@@H](NC(=O)OC)C(C)(C)C)C(C)(C)C,,,,,,1%,63%,220 ng/mL,1850 ng·h/mL,,20 ng/mL,30 ng·h/mL,,,,
COC(=O)N[C@H](C(=O)N[C@@H](Cc1ccccc1)C[C@H](O)[C@H](Cc1ccc(-c2ccccc2)cc1)NC(=O)[C@@H](NC(=O)OC)C(C)(C)C)C(C)(C)C,0.095 µM,21,12,,,,,,,0.004 µM,,,,,,
COC(=O)N[C@H](C(=O)N[C@@H](Cc1ccccc1)C[C@H](O)[C@H](Cc1ccc(-c2cncnc2)cc1)NC(=O)[C@@H](NC(=O)OC)C(C)(C)C)C(C)(C)C,0.058 µM,41,74,,,,,,,0.002 µM,,,,,,
COC(=O)N[C@H](C(=O)N[C@@H](Cc1ccccc1)C[C@H](O)[C@H](Cc1ccc(-c2ccc(F)nc2)cc1)NC(=O)[C@@H](NC(=O)OC)C(C)(C)C)C(C)(C)C,0.014 µM,12,14,58,7,,,,,0.003 µM,,,,,,
Cc1cccc(C)c1OCC(=O)N[C@@H](Cc1ccccc1)[C@@H](O)C[C@H](Cc1ccccc1)NC(=O)[C@H](C(C)C)N1CCCNC1=O [LOPINAVIR],,59,211,62,234,,,,,,,,,,,
COC(=O)N[C@H](C(=O)N[C@@H](Cc1ccccc1)C[C@H](O)[C@H](Cc1ccc(-c2ccnc(F)c2)cc1)NC(=O)[C@@H](NC(=O)OC)C(C)(C)C)C(C)(C)C,0.007 µM,10,10,30,2,,,,,0.002 µM,,,,,,
COC(=O)N[C@H](C(=O)N[C@@H](Cc1ccccc1)C[C@H](O)[C@H](Cc1ccc(-c2ccc(CO)nc2)cc1)NC(=O)[C@@H](NC(=O)OC)C(C)(C)C)C(C)(C)C,0.045 µM,0.2,0.6,12,2,,,,,0.014 µM,,,,,,
COC(=O)N[C@H](C(=O)N[C@@H](Cc1ccccc1)C[C@H](O)[C@H](Cc1ccc(-c2ccccn2)cc1)NC(=O)[C@@H](NC(=O)OC)C(C)(C)C)C(C)(C)C,0.019 µM,20,29,,,7%,> 100%,1550 ng/mL,4880 ng·h/mL,0.006 µM,280 ng/mL,190 ng·h/mL,40%,Stable,Stable,25
CNC(=O)c1cccc(-c2ccc(C[C@H](NC(=O)[C@@H](NC(=O)OC)C(C)(C)C)[C@@H](O)C[C@H](Cc3ccccc3)NC(=O)[C@@H](NC(=O)OC)C(C)(C)C)cc2)c1,0.842 µM,0.4,0.5,,,,,,,0.159 µM,,,,,,
